# Measurements from ChEMBL document CHEMBL4014285, “Novel, highly potent systemic glucokinase activators for the treatment of Type 2 Diabetes Mellitus” (Bioorg Med Chem Lett, 2017).
# Activity calls are given as the source filed them. The calls are words filed in the database; no cut-off is given here.
# Columns and labels:
# [1] = target: T1, Hexokinase-4 (Homo sapiens) (UniProt P35557); test: Activation of recombinant human glucokinase assessed as conversion of D-glucose to D-glucose-6-phosphate in presence of 2.5 mM glucose by G6PDH coupled spectrophotometric assay relative to control
# T1 sequence (whole entry): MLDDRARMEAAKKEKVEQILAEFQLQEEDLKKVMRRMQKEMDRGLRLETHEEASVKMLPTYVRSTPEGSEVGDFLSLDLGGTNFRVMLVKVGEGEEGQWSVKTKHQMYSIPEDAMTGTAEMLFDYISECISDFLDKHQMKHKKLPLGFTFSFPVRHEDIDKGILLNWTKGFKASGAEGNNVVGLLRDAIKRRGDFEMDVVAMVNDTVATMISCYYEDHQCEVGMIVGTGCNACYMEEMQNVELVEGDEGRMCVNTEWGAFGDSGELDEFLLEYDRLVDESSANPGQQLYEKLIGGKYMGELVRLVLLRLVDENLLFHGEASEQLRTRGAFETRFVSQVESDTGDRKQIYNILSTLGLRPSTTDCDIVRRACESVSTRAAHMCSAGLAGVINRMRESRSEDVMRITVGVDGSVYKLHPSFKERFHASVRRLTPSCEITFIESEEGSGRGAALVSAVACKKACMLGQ
# Method in brief: (§1)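 Recombinant human GK; ATP-dependent D-glucose-6-phosphate formation from D-glucose at 2.5 or 10 mM, read by continuous glucose-6-phosphate dehydrogenase coupled spectrophotometry. Activators titrated at 1% DMSO final, DMSO as control. EC50 = concentration giving half of maximal increase in product formation; maximum activity expressed as percent velocity increase vs DMSO at saturating activator. Single titration.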
# Hexokinase-4 [2] = target: T2, Hexokinase-4 (Rattus norvegicus, UniProt P17712); test: Activation of glucokinase in primary rat hepatocytes assessed as increase in D-2-deoxyglucose-6-phosphate level in presence of D-2-deoxyglucose by HILIC LC-MS method; type: cell-based
# T2 sequence (P17712 whole entry): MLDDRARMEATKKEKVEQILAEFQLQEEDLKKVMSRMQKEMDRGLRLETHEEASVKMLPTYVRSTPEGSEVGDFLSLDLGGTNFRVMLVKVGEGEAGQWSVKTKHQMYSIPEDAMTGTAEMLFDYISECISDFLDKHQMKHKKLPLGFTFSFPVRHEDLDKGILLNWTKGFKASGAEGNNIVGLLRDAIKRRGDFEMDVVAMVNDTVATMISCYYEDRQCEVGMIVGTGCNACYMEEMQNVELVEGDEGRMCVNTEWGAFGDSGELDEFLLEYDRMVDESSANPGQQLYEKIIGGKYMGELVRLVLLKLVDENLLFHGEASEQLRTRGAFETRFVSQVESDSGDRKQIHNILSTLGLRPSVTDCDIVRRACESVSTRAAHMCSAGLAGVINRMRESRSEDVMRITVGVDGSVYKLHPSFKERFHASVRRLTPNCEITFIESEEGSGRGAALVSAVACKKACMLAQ
# Method in brief: (§2)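 GKACA cell assay in rat INS-1 Clone-13 insulinoma cells or freshly isolated primary rat hepatocytes; intracellular D-2-deoxyglucose-6-phosphate formed from exogenous D-2-deoxyglucose quantified by HILIC LC-MS; EC50 from a single titration.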
# Hexokinase-4 [3] = target: T3, Hexokinase-4 (Homo sapiens, UniProt P35557); test: Activation of recombinant human glucokinase assessed as conversion of D-glucose to D-glucose-6-phosphate in presence of 2.5 mM glucose by G6PDH coupled spectrophotometric assay; method in brief: as §1
# T3 sequence (P35557 whole entry): T1 sequence (whole entry)
# [4] = target: T1, Hexokinase-4 (Homo sapiens); test: Activation of recombinant human glucokinase assessed as conversion of D-glucose to D-glucose-6-phosphate in presence of 10 mM glucose by G6PDH coupled spectrophotometric assay relative to control; method in brief: as §1
# Hexokinase-4 [5] = target: T2, Hexokinase-4; test: Activation of glucokinase in rat INS-1 cells assessed as increase in D-2-deoxyglucose-6-phosphate level in presence of D-2-deoxyglucose by HILIC LC-MS method; type: cell-based; method in brief: as §2
# Hexokinase-4 [6] = target: T3, Hexokinase-4; test: Activation of recombinant human glucokinase assessed as conversion of D-glucose to D-glucose-6-phosphate in presence of 10 mM glucose by G6PDH coupled spectrophotometric assay; method in brief: as §1
# [7] = Solubility of the compound at pH 2; type: physicochemical; conditions: buffer
# [8] = Solubility of the compound at pH 7; type: physicochemical; conditions: buffer
# [9] = Mean residence time in rat; type: ADME; conditions: in vivo
# [10] = Unbound fraction in C57BL/6 mouse plasma; type: ADME, cell-free
# Method in brief: (§3)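 Unbound fraction determined in 100% human or C57BL/6 mouse plasma.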
# [11] = Total drug level in HFD-fed C57BL/6 mouse plasma at 0.10 mg/kg, po measured at 4 hrs post dose; type: ADME, organism-based; conditions: 0.1 mg/kg
# Method in brief: (§4)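 3-week high fat diet-fed C57BL/6 mice given 0.01, 0.03 or 0.10 mg/kg orally; total (bound plus unbound) drug concentration in plasma sampled 4 h after dosing.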
# [12] = Volume of distribution at steady state in rat; type: ADME; conditions: in vivo, read-out: Vdss
# [13] = Unbound fraction in human plasma; type: ADME, cell-free; method in brief: as §3
# Plasma = test: Total drug level in po dosed HFD-fed C57BL/6 mouse plasma measured at 4 hrs post dose; type: ADME, organism-based; conditions: in vivo; method in brief: as §4
# [14] = Total drug level in HFD-fed C57BL/6 mouse plasma at 0.01 mg/kg, po measured at 4 hrs post dose; type: ADME, organism-based; method in brief: as §4
# [15] = Oral bioavailability in rat; type: ADME, organism-based; conditions: in vivo
# [16] = Stability of compound in rat liver microsomes assessed as compound remaining at 1 uM measured after 30 mins; type: ADME, microsome; conditions: read-out: Stability
# Method in brief: (§5)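 Human or rat liver microsome preparations incubated with compound; percent parent remaining after 30 min.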
# [17] = Stability of compound in human liver microsomes assessed as compound remaining at 1 uM measured after 30 mins; type: ADME, microsome; conditions: read-out: Stability; method in brief: as §5
# [18] = Total drug level in HFD-fed C57BL/6 mouse plasma at 0.03 mg/kg, po measured at 4 hrs post dose; type: ADME, organism-based; method in brief: as §4
# [19] = Apparent permeability in MDCK cells; type: ADME, cell-based, Canis lupus familiaris; conditions: dog
# [20] = Apparent permeability in pig LLC-PK1 cells; type: ADME, cell-based, Sus scrofa
# [21] = Clearance in rat; type: ADME; conditions: in vivo
# Rattus norvegicus [22] = organism: Rattus norvegicus; test: Dose normalized AUC in rat; type: ADME; conditions: in vivo
# Rattus norvegicus [23] = organism: Rattus norvegicus; test: Dose normalized Cmax in rat; type: ADME; conditions: in vivo
# [24] = Half life in rat; type: ADME; conditions: in vivo
# Mus musculus [25] = test: Antidiabetic activity in HFD-fed C57BL/6 mouse assessed as increase in plasma insulin level at 0.03 to 0.1 mg/kg, po; type: functional, organism-based
# Method in brief: (§6)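 C57BL/6 mice fed high fat diet for 3 weeks, baseline blood glucose ~200 mg/dl, dosed orally at 0.01, 0.03 and 0.1 mg/kg. Blood glucose followed from 30 min through 4 h post dose, with blood glucose AUC over the period; plasma insulin also measured.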
# Mus musculus [26] = test: Antidiabetic activity in HFD-fed C57BL/6 mouse assessed as reduction in blood glucose AUC at 0.03 to 0.1 mg/kg, po measured at 4 hrs post dose; type: functional, organism-based; method in brief: as §6
# Mus musculus [27] = test: Antidiabetic activity in HFD-fed C57BL/6 mouse assessed as decrease in blood glucose level at 0.03 mg/kg, po measured after 30 mins; type: functional, organism-based; method in brief: as §6
SMILES,%max [1],EC50 (Hexokinase-4 [2]),EC50 (Hexokinase-4 [3]),%max [4],EC50 (Hexokinase-4 [5]),EC50 (Hexokinase-4 [6]),further results
CCOC(=O)c1ccc(Oc2cc3cc(-c4ccc(C(F)(F)F)cn4)[nH]c3cc2C2CCC(=O)N2C)cc1 (configuration not stated),452%,232 nM,4.8 nM,123%,22 nM,9.2 nM,
CCS(=O)(=O)c1ccc(Oc2cc3cc(-c4ccc(C(F)(F)F)cn4)[nH]c3cc2C2CCC(=O)N2C)cc1 (configuration not stated),602%,174 nM,2 nM,158%,1.7 nM,1.4 nM,
CN1C(=O)CCC1c1cc2[nH]c(-c3ccc(C(F)(F)F)cn3)cc2cc1Oc1ccc(C(=O)O)cc1 (configuration not stated),683%,728 nM,24 nM,179%,2110 nM,9.6 nM,solubility [7]: 5 µM; solubility [8]: 113 µM
COC(=O)c1ccc(-c2cc3cc(Oc4ccc(S(C)(=O)=O)nc4)c(C4CCC(=O)N4C)cc3[nH]2)nc1 (racemic),739%,20 nM,8.2 nM,184%,7.8 nM,3.4 nM,
"Cc1cnc(-c2cc3cc(Oc4ccc(S(C)(=O)=O)nc4)c(C4CCC(=O)N4C)cc3[nH]2)s1 (single isomer, unassigned) [listing 1 of 2 here]",,16 nM,4.5 nM,,21 nM,3.8 nM,
"Cc1cnc(-c2cc3cc(Oc4ccc(S(C)(=O)=O)nc4)c(C4CCC(=O)N4C)cc3[nH]2)s1 (single isomer, unassigned) [listing 2 of 2 here]",620%,,,168%,,,
"CN1C(=O)CCC1c1cc2[nH]c(-c3ccccn3)cc2cc1Oc1ccc(S(C)(=O)=O)nc1 (single isomer, unassigned; ent-1) [listing 1 of 2 here]",,7.5 nM,3.7 nM,,0.9 nM,2.4 nM,"MRT [9]: 2.85 h; fraction unbound [10]: 0.072; concentration at 4 h [11]: 18 nM; Vd [12]: 3.05 L/kg; fraction unbound [13]: 0.087; Drug uptake (Plasma): Dose-dependent effect; concentration at 4 h [14]: 3.8 nM; bioavailability [15]: 30%; remaining at 0.5 h, 1 µM [16]: 79%; remaining at 0.5 h, 1 µM [17]: 75%; concentration at 4 h [18]: 12 nM; solubility [7]: 194 µM; Papp [19]: 40 ×10⁻⁶ cm/s; Papp [20]: 40 ×10⁻⁶ cm/s; clearance [21]: 18 mL/min/kg; AUC/dose (Rattus norvegicus [22]): 0.59 µM·kg·h/mg; solubility [8]: 142 µM; Cmax/dose (Rattus norvegicus [23]): 0.235 µM·kg/mg; half-life [24]: 2.8 h"
"CN1C(=O)CCC1c1cc2[nH]c(-c3ccccn3)cc2cc1Oc1ccc(S(C)(=O)=O)nc1 (single isomer, unassigned; ent-1) [listing 2 of 2 here]",784%,,,193%,,,Activity (Mus musculus [25]): Active; Activity (Mus musculus [26]): Active; Activity (Mus musculus [27]): Active
"CN1C(=O)CCC1c1cc2[nH]c(-c3ccc(C(F)(F)F)cn3)cc2cc1Oc1ccc(S(C)(=O)=O)nc1 (single isomer, unassigned; ent-2) [listing 1 of 2 here]",,199 nM,86 nM,,375 nM,31 nM,
"CN1C(=O)CCC1c1cc2[nH]c(-c3ccc(C(F)(F)F)cn3)cc2cc1Oc1ccc(S(C)(=O)=O)nc1 (single isomer, unassigned; ent-2) [listing 2 of 2 here]",583%,,,141%,,,
CN1C(=O)CCC1c1cc2[nH]c(-c3ccccn3)cc2cc1Oc1ccc(S(C)(=O)=O)nc1 (stereo in doubt; 1-en) [listing 1 of 2 here],,93 nM,4.2 nM,,33 nM,0.8 nM,
CN1C(=O)CCC1c1cc2[nH]c(-c3ccccn3)cc2cc1Oc1ccc(S(C)(=O)=O)nc1 (stereo in doubt; 1-en) [listing 2 of 2 here],628%,,,158%,,,
